{
  "source": "ChEMBL document CHEMBL5303300",
  "about": "“EUbOPEN Chemogenomics Library - Multiplex” (2023)",
  "tested_on": "U2OS",
  "assay": "Multiplex assay against U2OS",
  "format": "toxicity, cell-based",
  "conditions": "human, number of replicates 2",
  "method_in_brief": "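Imaging took place on a CQ1 microscope at 37°C and 5% CO2 once compound had been added to live cells stained at seeding with Hoechst33342, BioTracker Green Microtubule Cytoskeleton Dye, MitoTracker Red and Annexin V Alexa Fluor 680. CellPathfinder machine-learning gating classed cells as Hoechst high-intensity objects or normal cells, classed normal cells as having healthy, pyknosed or fragmented nuclei, and classed pyknosed cells as mitotic or apoptotic. Tubulin, mitochondrial-mass and membrane-permeability phenotypes are per cents of the healthy-nucleus cells.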",
  "key": {"[1]": {"conditions": "12 h, 1 µM, compound concentration 1 uM"}, "[2]": {"conditions": "12 h, 10 µM, compound concentration 10 uM"}, "[3]": {"conditions": "24 h, 1 µM, compound concentration 1 uM"}, "[4]": {"conditions": "24 h, 10 µM, compound concentration 10 uM"}, "[5]": {"conditions": "48 h, 1 µM, compound concentration 1 uM"}, "[6]": {"conditions": "48 h, 10 µM, compound concentration 10 uM"}},
  "note": "Several values for one entry are separate records, joined by “and”; a condition that tells them apart may be missing. Equal entries are not always repeated.",
  "data": [
    {"smiles": "COc1ccc(-c2cc3c(C)nc(N)nc3n([C@H]3CC[C@H](OCCO)CC3)c2=O)cn1", "note": "[PF-04691502]", "values": [
      {"measurement": "Population Apoptotic (%)", "setting": "[1]", "result": "50% and 76%"},
      {"measurement": "Population Healthy Nuclei (%)", "setting": "[1]", "result": "57% and 78%"},
      {"measurement": "Population Hoechst High Intensity Objects (%)", "setting": "[1]", "result": 0, "unit": "%"},
      {"measurement": "Population Membrane Permeable-Phenotype (%)", "setting": "[1]", "result": "10% and 2%"},
      {"measurement": "Population Mitochondria Different-Phenotype (%)", "setting": "[1]", "result": "0% and 1%"},
      {"measurement": "Population Mitotic Cells (%)", "setting": "[1]", "result": "50% and 23%"},
      {"measurement": "Population Normal (%)", "setting": "[1]", "result": 100, "unit": "%"},
      {"measurement": "Population Pyknosed Nuclei (%)", "setting": "[1]", "result": "6% and 12%"},
      {"measurement": "Population Tubulin-Different-Phenotype (%)", "setting": "[1]", "result": "84% and 83%"},
      {"measurement": "Population Apoptotic (%)", "setting": "[2]", "result": "88% and 83%"},
      {"measurement": "Population Fragmented Nuclei (%)", "setting": "[2]", "result": "25% and 13%"},
      {"measurement": "Population Healthy Nuclei (%)", "setting": "[2]", "result": "46% and 54%"},
      {"measurement": "Population Hoechst High Intensity Objects (%)", "setting": "[2]", "result": "3% and 2%"},
      {"measurement": "Population Membrane Permeable-Phenotype (%)", "setting": "[2]", "result": "0% and 7%"},
      {"measurement": "Population Mitochondria Different-Phenotype (%)", "setting": "[2]", "result": "0% and 3%"},
      {"measurement": "Population Mitotic Cells (%)", "setting": "[2]", "result": "11% and 16%"},
      {"measurement": "Population Normal (%)", "setting": "[2]", "result": "96% and 97%"},
      {"measurement": "Population Pyknosed Nuclei (%)", "setting": "[2]", "result": "28% and 32%"},
      {"measurement": "Population Tubulin-Different-Phenotype (%)", "setting": "[2]", "result": "80% and 50%"},
      {"measurement": "Population Apoptotic (%)", "setting": "[3]", "result": "60% and 76%"},
      {"measurement": "Population Fragmented Nuclei (%)", "setting": "[3]", "result": "19% and 10%"},
      {"measurement": "Population Healthy Nuclei (%)", "setting": "[3]", "result": "66% and 75%"},
      {"measurement": "Population Hoechst High Intensity Objects (%)", "setting": "[3]", "result": 0, "unit": "%"},
      {"measurement": "Population Membrane Permeable-Phenotype (%)", "setting": "[3]", "result": "0% and 2%"},
      {"measurement": "Population Mitochondria Different-Phenotype (%)", "setting": "[3]", "result": "0% and 1%"},
      {"measurement": "Population Mitotic Cells (%)", "setting": "[3]", "result": "40% and 23%"},
      {"measurement": "Population Normal (%)", "setting": "[3]", "result": "100% and 99%"},
      {"measurement": "Population Pyknosed Nuclei (%)", "setting": "[3]", "result": "13% and 14%"},
      {"measurement": "Population Tubulin-Different-Phenotype (%)", "setting": "[3]", "result": "91% and 84%"},
      {"measurement": "Population Apoptotic (%)", "setting": "[4]", "result": "84% and 69%"},
      {"measurement": "Population Fragmented Nuclei (%)", "setting": "[4]", "result": "12% and 17%"},
      {"measurement": "Population Healthy Nuclei (%)", "setting": "[4]", "result": "46% and 50%"},
      {"measurement": "Population Hoechst High Intensity Objects (%)", "setting": "[4]", "result": 2, "unit": "%"},
      {"measurement": "Population Membrane Permeable-Phenotype (%)", "setting": "[4]", "result": "20% and 40%"},
      {"measurement": "Population Mitochondria Different-Phenotype (%)", "setting": "[4]", "result": "7% and 15%"},
      {"measurement": "Population Mitotic Cells (%)", "setting": "[4]", "result": "15% and 30%"},
      {"measurement": "Population Normal (%)", "setting": "[4]", "result": 97, "unit": "%"},
      {"measurement": "Population Pyknosed Nuclei (%)", "setting": "[4]", "result": "41% and 32%"},
      {"measurement": "Population Tubulin-Different-Phenotype (%)", "setting": "[4]", "result": "59% and 65%"},
      {"measurement": "Population Apoptotic (%)", "setting": "[5]", "result": "80% and 82%"},
      {"measurement": "Population Fragmented Nuclei (%)", "setting": "[5]", "result": "10% and 8%"},
      {"measurement": "Population Healthy Nuclei (%)", "setting": "[5]", "result": "80% and 69%"},
      {"measurement": "Population Hoechst High Intensity Objects (%)", "setting": "[5]", "result": 0, "unit": "%"},
      {"measurement": "Population Membrane Permeable-Phenotype (%)", "setting": "[5]", "result": "7% and 5%"},
      {"measurement": "Population Mitochondria Different-Phenotype (%)", "setting": "[5]", "result": "5% and 4%"},
      {"measurement": "Population Mitotic Cells (%)", "setting": "[5]", "result": "20% and 17%"},
      {"measurement": "Population Normal (%)", "setting": "[5]", "result": "100% and 99%"},
      {"measurement": "Population Pyknosed Nuclei (%)", "setting": "[5]", "result": "10% and 21%"},
      {"measurement": "Population Tubulin-Different-Phenotype (%)", "setting": "[5]", "result": "82% and 85%"},
      {"measurement": "Population Apoptotic (%)", "setting": "[6]", "result": "66% and 85%"},
      {"measurement": "Population Fragmented Nuclei (%)", "setting": "[6]", "result": "19% and 10%"},
      {"measurement": "Population Healthy Nuclei (%)", "setting": "[6]", "result": "22% and 26%"},
      {"measurement": "Population Hoechst High Intensity Objects (%)", "setting": "[6]", "result": "0% and 4%"},
      {"measurement": "Population Membrane Permeable-Phenotype (%)", "setting": "[6]", "result": "62% and 35%"},
      {"measurement": "Population Mitochondria Different-Phenotype (%)", "setting": "[6]", "result": "37% and 18%"},
      {"measurement": "Population Mitotic Cells (%)", "setting": "[6]", "result": "33% and 14%"},
      {"measurement": "Population Normal (%)", "setting": "[6]", "result": "100% and 95%"},
      {"measurement": "Population Pyknosed Nuclei (%)", "setting": "[6]", "result": "58% and 63%"},
      {"measurement": "Population Tubulin-Different-Phenotype (%)", "setting": "[6]", "result": "87% and 70%"}
    ]}
  ]
}
